Screening results deposited in PubChem BioAssay by several laboratories.
MPTP block – inhibitors of mitochondrial permeability transition pore. isolated mouse mitochondria, Ca2+ swelling absorbance, 30 min. AID 602449. 360,000 tested, 1.4% active. inhibition, % at 10 µM;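 active = inhibition of 50% or more, scaled per plate between neutral and stimulator controls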;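 also: 0% = DMSO wells given calcium and 100% = 1 mM EGTA wells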
OX1R antag-1 – blocks the human orexin 1 receptor. O43613. CHO/OX1R cells, Fluo-8 calcium fluorescence, orexin A. 330,000 tested, 0.43% active. inhibition, % at 5 µM. AID 434989;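 active = inhibition above its plate's threshold, mean inhibition of all tested compounds on the plate plus 3 SD, cut at about 37% in these data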;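 also: 0% = orexin A challenge wells and 100% = SB-334867-A antagonist wells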
OX1R antag-2 – OX1R (human) antagonism; AID 485270; O43613; OX1R-expressing cells, FRET antagonist read-out; 330,000 tested, 1.8% active; inhibition, % at 6.6 µM; in the data active = inhibition mostly above about 38%, no sharp cut-off; inactive = mostly below about 40%;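 also: 0% = agonist challenge alone and 100% = reference antagonist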
GPR7 antagonist – blocks human GPR7 receptor signaling | P48145 | GPR7-expressing cells, fluorescence antagonist assay | inhibition, % at 4.4 µM | 290,000 tested, 1.1% active | AID 1861; in the data active = inhibition above about 16%, passing the limit was not always enough;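 also: cells stimulated with the agonist NPW; 0% = agonist with vehicle and 100% = vehicle without agonist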
Target sequence (P48145 whole entry, looked up): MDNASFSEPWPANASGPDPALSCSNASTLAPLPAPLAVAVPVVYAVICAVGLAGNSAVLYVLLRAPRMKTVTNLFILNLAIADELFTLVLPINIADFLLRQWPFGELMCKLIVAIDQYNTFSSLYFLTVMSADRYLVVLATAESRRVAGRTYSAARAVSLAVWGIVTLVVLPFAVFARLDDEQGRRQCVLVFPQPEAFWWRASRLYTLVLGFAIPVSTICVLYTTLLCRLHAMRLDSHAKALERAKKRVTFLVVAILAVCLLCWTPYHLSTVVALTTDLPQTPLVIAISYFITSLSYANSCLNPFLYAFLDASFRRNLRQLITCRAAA
CHO parental Ca – counter-screen for OX1R antagonists: effect in parental CHO cells; 330,000 tested, 0.63% active; inhibition, % at 5.6 µM; parental CHO-K1, ATP-induced calcium, Fluo-8 fluorescence; AID 463079;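 active = inhibition above that plate's mean sample inhibition plus 3 SD, cut at about 26% in these data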;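 also: 0% = ATP-challenged DMSO wells and 100% = DMSO wells without ATP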
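Material: Parental CHO cells | Reagent: ATP | Compound dosing: Single nominal dose of 5.6 µM per compound | Detection: Intracellular calcium via Fluo-8 no-wash fluorescent dye | Read-out: % inhibition of ATP-induced calcium mobilization | Benchmarks: Low control ATP plus DMSO, high control DMSO only | Replicates: Singlicate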
Numbers without * were called inactive; . = not tested or not shown. In the library only some 3.8% were active in any assay of this set; here they are far more common.

SMILES	MPTP block	OX1R antag-1	OX1R antag-2	GPR7 antagonist	CHO parental Ca
CC(C)=CCC[C@H](C)C[C@@H]1Cc2[nH][nH]c(=O)c2[C@H](c2ccc(F)cc2)O1	-2.7	.	.	.	.
Cc1ccc(NC(=O)N2C3CCCC2CC(NC(=O)C(C)(C)C)C3)cc1 (configuration not stated)	0.9	-20.1	6.2	-11.8	-11.2
Cc1ccc(CNC(=O)c2cc3c(C)nc4ccccc4c3o2)cc1	45.8	-21.6	56.8*	-13.9	23.6
Cc1ccc(NC(=O)c2cc3ccccc3o2)nc1	-0.6	-17.7	22.5	.	-12.8
Cc1ccc(C(=O)NCC(=O)OCC(=O)N(CC(C)C)c2c(N)n(Cc3ccccc3)c(=O)[nH]c2=O)cc1	0.3	-2.0	-2.8	.	-8.3
Cc1ccc(N=Nc2c(=O)[nH]n3c(=O)cc(C)[nH]c23)cc1	-0.1	0.6	55.2*	-1.0	10.2
CC1=C(C)/C(=N/OC(=O)c2cccc([N+](=O)[O-])c2)C=CC1=O	-0.2	16.8	73.5*	-2.9	1.3
COc1ccccc1-c1nc(-c2ccc(Br)o2)no1	2.5	-24.6	55.4*	-11.3	-15.4
CN(C(=O)COC(=O)c1nn(C)c(=O)c2ccccc12)c1c(N)n(Cc2ccccc2)c(=O)[nH]c1=O	0.2	-5.4	13.2	.	3.3
COc1ccc(C(=O)N2CCC(C(=O)N3CCN(Cc4ccccc4)CC3)CC2)cc1	0.8	-14.7	6.6	-8.8	-4.5
CC1CCCCN1CCNC(=O)C1CCCN(S(=O)(=O)c2cccc3nsnc23)C1 (configuration not stated)	2.0	-20.8	45.6*	-11.0	-27.8
CCOc1ccc(NC(=O)Nc2ccc3c(c2)N(C)C(=O)CS3)cc1	1.7	-13.0	14.1	-2.9	18.9
CCc1nc2ccc(C(=O)N(C)CCN(C)C)cn2c1N(C)Cc1cc2ccccc2s1	-0.9	.	.	.	.
CCOC(=O)CC(NC(=O)Cn1nnc(-c2ccccc2Cl)n1)c1ccc(OC)cc1 (configuration not stated)	1.7	-9.5	9.7	19.6*	-18.5
Cc1nc2ccccc2c2c1C(=O)NC2=O	.	-4.4	38.6*	-8.8	-5.7
CCOC(=O)[C@]12CCCC=C1N(Cc1ccco1)C(=O)[C@H](CC(=O)N1CCC(c3ccccc3)CC1)C2	0.9	.	.	.	.
CC1(C)CC(=O)N(c2cccc(C(F)(F)F)c2)C(=O)C1	0.2	7.8	14.5	-3.8	-7.5
N#Cc1cnn2c(C(F)(F)F)cc(-c3ccccc3)nc12	0.1	-15.2	16.0	-12.8	54.3*
Cc1ccc(-n2nnnc2C(Cl)(Cl)c2nnnn2-c2ccc(C)cc2)cc1	-3.5	55.2*	18.7	-6.2	47.9*
COc1ccc(NC(=O)c2ccc(Oc3ncccn3)cc2)cc1	0.0	-6.9	12.2	2.5	5.4
Cc1nc(-c2ccc(S(=O)(=O)Oc3ccccc3Cl)s2)cs1	2.9	9.5	5.6	2.0	57.5*
COc1ccc(NC(=O)CC2Oc3ccccc3NC2=O)c(OC)c1 (configuration not stated)	-0.7	0.2	-6.4	-18.3	-3.0
O=C(CNC(=O)c1ccc([N+](=O)[O-])cc1)c1ccccc1	-1.9	6.2	46.9*	7.8	1.5
O=C(NCc1ccccc1)c1onc(CSc2ccc(Cl)cc2)c1C(=O)NCC1CC1	0.2	-21.5	15.5	.	-5.6
Cc1ccc(N=C2NC(=O)/C(=C\c3cccs3)S2)cc1C	6.9	-21.6	56.7*	7.0	-28.4
SMILES	MPTP block	OX1R antag-1	OX1R antag-2	GPR7 antagonist	CHO parental Ca
CC(=O)C1=C(O)C(CSCc2ccccc2)N(C)C1=O (configuration not stated)	-0.1	.	.	.	.
CC(C)(C)OC(=O)N1CCc2onc(-c3ccccc3[N+](=O)[O-])c2C1=O	-0.2	.	.	.	.
COc1cc(OC)cc(N2C(=O)CC(N3CCC(C(=O)N4CCCCC4)CC3)C2=O)c1 (configuration not stated)	0.1	.	.	11.1	.
COc1ccccc1NC(=S)NCCC(c1ccccc1)c1ccccc1	29.8	6.0	7.5	-5.0	-11.6
O=C(CN1CCN(c2ccccc2)CC1)N/N=C/c1cccc(F)c1	0.6	-5.7	3.2	-4.0	-7.0
Cc1nc2nc(-c3cccs3)[nH]c2cc1Br	3.5	-0.3	42.6*	.	-4.6
O=C(N/N=C/c1c[nH]c2ccc(Br)cc12)c1ccc2c(c1)OCO2	-0.1	0.1	68.6*	14.8	-9.2
CC1=NN(c2nc(-c3ccccc3)cs2)C(=O)C1	-5.2	-18.6	-35.8	-5.0	-11.8
O=C(COC(=O)Cc1cccs1)NCc1ccc(F)cc1	0.8	-8.8	2.4	-11.5	-2.9
C=CCn1c(O)c2ccc(C(=O)N=NC(=O)COc3ccccc3F)cc2c1O	0.5	-15.3	57.6*	.	-15.9
O=c1[nH]c2ccc(Cl)cc2c(O)c1-c1ccccc1	-1.4	-23.7	19.7	-6.8	-2.4
Nc1[nH]c2cc([N+](=O)[O-])ccc2c1-c1ccccn1	13.6	51.2*	16.8	9.3	36.6*
NC(=O)c1cc2ccccc2o/c1=N\NC(=O)c1ccncc1	0.6	-13.9	68.6*	-6.5	-7.5
Fc1cccc2sc(Nc3nnc(-c4ccco4)o3)nc12	1.1	29.4	43.6	0.6	41.2*
CCOc1cc(S(=O)(=O)Nc2ccc(CC)cc2)ccc1Cl	5.1	-2.9	12.3	-11.8	41.9*
COC(=O)c1ccc(CSc2nc3ccccc3c(=O)n2Cc2ccco2)o1	7.9	50.1*	14.5	-3.6	37.2*
CN(C)c1ccc(/C=C/c2cc[n+](C)cc2)cc1	5.5	5.8	16.5	9.7	3.7
COc1cccc(-n2nnnc2S(C)(=O)=O)c1	2.0	-1.2	10.2	28.0*	18.9
CC1(C)CC[C@]2(CO)[C@@H](O)C[C@]3(C)C(=CCC4[C@@]5(C)CC[C@H](O)C(C)(C)C5CC[C@]43C)[C@@H]2C1 (some centres not stated)	.	10.6	13.0	.	-14.5
CCOc1ccc(-n2c(=S)sc3c(=O)[nH]c(SCC(=O)C(C)(C)C)nc32)cc1	6.7	0.8	47.9*	-6.7	-7.7
Oc1ccc2ccccc2c1C=Nc1ccc(N2CCOCC2)cc1	.	5.0	50.7*	-5.3	-4.8
CN(CC(=O)N1CCN(C2CCCCC2)CC1)S(=O)(=O)c1cccc2nsnc12	-0.6	3.2	30.6	-11.4	-4.9
O=C1c2ccccc2C(=O)N1Nc1ccc([N+](=O)[O-])cc1[N+](=O)[O-]	0.0	-21.3	68.0*	-6.1	-7.0
NC(=O)c1ccc(NCCc2ccccc2)c([N+](=O)[O-])c1	-1.8	-29.5	37.0	6.8	0.0
CSc1nccn1CC(=O)Nc1ccc(F)cc1	0.1	-11.8	6.7	3.6	40.8*
COc1ccc(CN2CCC(=O)N([C@H](CO)CC(C)C)CC2)cc1	-0.6	-2.7	34.4	-0.8	-6.8
O=[N+]([O-])c1ccc2ncnc(N3CCN(Cc4ccc5c(c4)OCO5)CC3)c2c1	9.5	-20.2	56.0*	0.7	-3.7
COCCn1c(SCC(=O)Nc2ccc(OC)cc2)nnc1-c1ccoc1C	-0.8	-7.2	1.3	-5.3	-15.3
